TRPC6 activator: mouse TRPC6 channel activators, primary screen, cell-based, HEK293, membrane potential dye; Short transient receptor potential channel 6 (Mus musculus), Q61143; HEK293-TRPC6 membrane potential dye fluorescence; stronger effect = higher value; B-score at 10 µM; 0.13% of 310,000 active; AID 2550, 2010;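 active = B-score of the integrated fluorescence ratio above library mean plus 3 SD, and starting fluorescence ratio within library mean plus 5 SD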;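 note: higher score means more depolarization so channel activation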
TRPC6 inh: mouse TRPC6 channel inhibitors, primary screen, cell-based, HEK293, membrane potential dye; ACh-evoked depolarization; stronger effect = lower value; 1.1% of 310,000 active; Short transient receptor potential channel 6 (Mus musculus), Q61143; B-score at 10 µM;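 active = B-score under library mean minus 3 SD, initial fluorescence not abnormally high, positive integrated signal ratio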;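 note: B-score derived from integrated fluorescence ratio over the kinetic read; more negative B-score means stronger inhibition of depolarization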
TRPC4 act: activators of mouse TRPC4 channel, primary screen, Fluo4 calcium, HEK293 TRPC4beta/mu-opioid cells. Short transient receptor potential channel 4 (Mus musculus), Q9QUQ5. Fluo4 calcium fluorescence; stronger effect = higher value. B-score at 10 µM. 0.49% of 310,000 active;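 active = B-score above 5 SD of library B-scores, and initial fluorescence ratio not above library mean plus 5 SD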;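 note: positive B-score marks a calcium rise read as TRPC4 activation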
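system = HEK293 cells stably co-expressing mouse TRPC4beta and mu-opioid receptor | schedule = Fluo4 dye loading 45 min at room temperature, 110 s recording | measure = B-scored integrated calcium fluorescence ratio | signal = Fluo4 calcium-sensitive dye fluorescence, kinetic, 1 Hz baseline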
TRPC4 PAM: positive allosteric modulators of TRPC4, primary screen, cell-based, mouse TRPC4beta, HEK293 mu-opioid, Fluo-4 calcium; Short transient receptor potential channel 4 (Mus musculus), Q9QUQ5; DAMGO EC20, Fluo-4 Ca2+ flux; stronger effect = higher value; B-score at 10 µM; 0.42% of 310,000 active; AID 2227, 2009;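 active = B-score of calcium response area above 5 SD of library B-scores, with initial fluorescence ratio within 5 SD of library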
TRPC4 inh: inhibitors of mouse TRPC4 channel, primary screen, Fluo4 calcium, HEK293 TRPC4beta/mu-opioid cells; DAMGO-evoked Fluo4 calcium flux; stronger effect = lower value; B-score at 10 µM; 0.39% of 300,000 active; AID 2247, 2010;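 active = B-score over 3 SD under the library average, no early fluorescence shift, positive overall ratio signal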
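Test system – stable TRPC4beta/mu-opioid receptor HEK293 cells · Probe or stimulus – DAMGO, a submaximal dose followed by a maximal one · Dosing – one concentration per compound · Signal – Fluo4 calcium fluorescence by kinetic imaging, 5 s 1 Hz baseline · Evaluation – per-well B score of integrated baseline-normalized Fluo4 ratio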
Each line names hits and unclear results; the compound was inactive in the other large screens. This is a sample that favours compounds with a hit; in the whole collection about 2.3% have one here.

COc1ccc(NC(=O)C2CC(=O)N/C(=N/NC(=O)c3ccc(Cl)cc3)S2)cc1 (stereo not given)	none
Brc1ccc(OCc2ccccc2)c(CNCc2ccncc2)c1	TRPC4 inh -5
Cc1ccccc1CC1SC(N=C(N)N)=NC1=O (stereo not given)	none
CN1CCCC(OC(=O)c2ccccc2Br)C1 (stereo not given)	TRPC4 PAM 10
O=C(OCC(=O)N1CCCC1)c1c2c(nc3ccccc13)CCCCC2	none
CN(C)c1ccc([N+](=O)[O-])cc1C(=O)NCC(c1ccco1)N(C)C (stereo not given)	TRPC4 inh -5
COc1ccccc1N1CCN(C2CCCN(Cc3ccccc3OCCO)C2)CC1 (stereo not given)	TRPC4 PAM 12
Cc1cccn2c(=O)c(C=O)c(N3CCCCC3)nc12	none
Cc1ccc(OCc2nnc(SC(C)C(=O)O)n2-c2ccccc2)cc1 (stereo not given)	none
COc1ccc(C2=CC(=O)C=CC2=O)cc1	TRPC4 act 91
CN(C)C(CNC(=O)c1ccc(S(=O)(=O)N(C)C)cc1)Cc1ccccc1 (stereo not given)	TRPC4 act 74
Cn1cnnc1SCC(=O)NNC(=O)c1ccc(Cl)cc1	none
O=C1CCCC(=O)N1c1ccc(N2CCN(c3ccc([N+](=O)[O-])cc3)CC2)c([N+](=O)[O-])c1	TRPC4 PAM 21
CCCCSCCCNC(=O)c1ccc2c(c1)N(CC)C(=O)c1ccccc1S2=O (stereo not given)	none
COC(=O)/C=C1\SC(=NC(=O)c2cccc(Cl)c2)NC1=O	TRPC4 inh -6
CCc1ccccc1NC(=S)N(CCOC)C(C)c1ccco1 (stereo not given)	none
COc1ccc(NC(=O)Cn2c(=O)n(-c3ccc(CC(=O)NCc4ccco4)cc3)c(=O)c3ccccc32)cc1	none
Cc1n[nH]c(C)c1Cc1c(F)cccc1Cl	TRPC4 inh -6
CCCCN(C)CCNC(=O)c1cc2cc3ccc(OC)cc3nc2o1	TRPC4 PAM 12
COC(=O)[C@H](Cc1c[nH]c2ccccc12)NC(=O)NCc1ccc(OC)cc1	none
COc1ccc(CN(C(=O)c2ccco2)c2ccc(C)c(C)c2)cc1	none
CCC(=O)N1CCc2cc(Br)cc(S(=O)(=O)NCCCN(CC)Cc3ccccc3)c21	TRPC4 act 148
Cc1ccc2c(c1)N(CC(=O)N1CCN(C3CCCCC3)CC1)C(=O)CO2	TRPC4 PAM 10
O=S(Cc1ccccc1)CC(O)(c1ccccc1)c1ccccc1 (stereo not given)	none
Fc1ccccc1COc1ccc(Br)cc1CNCC1CCCO1 (stereo not given)	TRPC4 inh -6
CCn1cc2nc(SCC(=O)Nc3ccccc3F)n(Cc3ccccc3)c(=O)c2n1	none
CCC(C)(C)NC(=O)Cc1ccc(Cl)cc1	none
O=C(NNC(=S)NC(=O)c1ccccc1Cl)c1cccc([N+](=O)[O-])c1	TRPC4 act 106
CCOCCN1CCN(c2c(C)c(C)nc3cc(-c4cc(OC)cc(OC)c4)nn23)CC1	none
CC1CCN(c2nc(N3CCCCC3)nc(N3CCCCC3)n2)CC1	none
CC(C)(C)n1nnnc1C(c1ccc(Cl)cc1)N(Cc1cccnc1)Cc1ccco1 (stereo not given)	TRPC4 PAM 42
CCCCN(CC)S(=O)(=O)c1ccc(C(=O)Nc2nnc(-c3cccs3)o2)cc1	TRPC4 act 67
O=C(OCCN1CCN(c2ncc(C(F)(F)F)cc2Cl)CC1)c1ccc(F)cc1	TRPC4 PAM 10
O=C(N/N=C/c1ccc2c(c1)OCO2)C1COc2ccccc2O1 (stereo not given)	none
COc1cc(NC(=O)c2cccc3c2C(=O)N(C2CCCCC2)C3)cc(OC)c1OC	none
O=C(/C=C/c1ccco1)Oc1cc(Br)cc(/C=N/NC(=O)c2ccccc2O)c1	TRPC4 PAM 12
COC(=O)c1cn(Cc2ccccn2)c(=O)c2ccccc12	none
